The source of these data is ChEMBL document CHEMBL1132175, “Synthesis and in vivo evaluation of new contrast agents for cardiac MRI” (J Med Chem, 1999).

The subject of series [1] is Mustela putorius furo. As to the kind of experiment: In vivo Myocardial MRI signal intensity (MRI IE)in ferrets induced by the compound at 50 umol/kg was measured at 0-10 min. The class given is functional, Myocardium. In outline: (§1)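 Ferrets received a bolus of 50 µmol/kg Gd complex. BAE and ABE were given as water-soluble pH 7 solutions; ABE used a 1.2-fold ligand excess and 10 mM Gd. BPE, BBE, BHE and BME were given in lecithin/cholesterol liposomes in 0.9% saline/20 mM HEPES pH 7.4. Myocardial signal was read on 1.5 T MRI (head coil) against an agarose phantom and compared with pre-agent control images. Imaging ran over 3 h.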

Series [2] concerns Mustela putorius furo. In words: In vivo Myocardial MRI signal intensity (MRI IE)in ferrets induced by the compound at 50 umol/kg was measured at 180 min. The format is functional, Myocardium. In outline:
as §1

Series [3] can be described thus: Aqueous solubility of the compound. The class given is physicochemical. As to conditions: water; read-out: S. In outline:
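Gd–ligand 1:1 complexes were made from GdCl3 in water at pH 7.0 over a series of nominal concentrations around the expected precipitation point. Experimental concentration was taken as ΔR1(observed)/ρ1. ρ1 came from one well-dissolved sample whose Gd was measured by ICP-OES.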

Series [4] relates to Mustela putorius furo. As to the kind of experiment: In vivo Myocardial MRI signal intensity (MRI IE)in ferrets induced by the compound at 50 umol/kg was measured at 30-60 min. The format is functional, Myocardium. Summed up:
as §1

The subject of series [5] is Mustela putorius furo. As to the kind of experiment: In vivo Myocardial MRI signal intensity (MRI IE)in ferrets induced by the compound at 50 umol/kg was measured at 180 min. The class given is functional, Myocardium. Summed up:
as §1

The structures appear in SMILES notation. In brackets after ≈: the same amount, converted by molar mass.

On to `CCC(=O)OCCN(CCN(CCOC(=O)CC)CC(=O)N(CC(=O)O)CC(=O)O)CC(=O)N(CC(=O)O)CC(=O)O`, for which the IE turned out to be 34.6% in the series with Mustela putorius furo [1], 47.2% in the series with Mustela putorius furo [2] and 38.4% with Mustela putorius furo [4]. Moreover, in series [3], the solubility stood at 7 mM (≈ 4250 µg/mL).

Regarding `CCCCCC(=O)OCCN(CCN(CCOC(=O)CCCCC)CC(=O)N(CC(=O)O)CC(=O)O)CC(=O)N(CC(=O)O)CC(=O)O`, the results for the IE with Mustela putorius furo [1], in the series with Mustela putorius furo [2] and in the series on Mustela putorius furo [4] were 32.3%, 30.1% and 41.7%, respectively. Further, in series [3], the solubility stood at 0.5 mM (≈ 345 µg/mL).

For `CCCC(=O)OCCN(CCN(CCOC(=O)CCC)CC(=O)N(CC(=O)O)CC(=O)O)CC(=O)N(CC(=O)O)CC(=O)O`, the IE is reported as 53.1% in the series with Mustela putorius furo [1], 39.3% with Mustela putorius furo [2] and 52.1% with Mustela putorius furo [4]. Moreover, the solubility in series [3] was found to be 5 mM (≈ 3170 µg/mL).

On to `CCCC(=O)OCCN(CCN(CCOC(C)=O)CC(=O)N(CC(=O)O)CC(=O)O)CC(=O)N(CC(=O)O)CC(=O)O`, for which the IE was 42.8% with Mustela putorius furo [1], 38.5% with Mustela putorius furo [2] and 43.6% with Mustela putorius furo [4]. Further, in series [3], the solubility stood at 25 mM (≈ 15200 µg/mL).

`CCCCCCCCCCCCCC(=O)OCCN(CCN(CCOC(=O)CCCCCCCCCCCCC)CC(=O)N(CC(=O)O)CC(=O)O)CC(=O)N(CC(=O)O)CC(=O)O`: the IE in the series on Mustela putorius furo [1] is reported as 55.2%; with Mustela putorius furo [2] it was 65.2%; in the series with Mustela putorius furo [4], 67.2%. In addition, the solubility in series [3] came to 0.015 mM (≈ 13.7 µg/mL).

Regarding `CC(=O)OCCN(CCN(CCOC(C)=O)CC(=O)N(CC(=O)O)CC(=O)O)CC(=O)N(CC(=O)O)CC(=O)O`, the IE amounted to 87.2% with Mustela putorius furo [1], 10.1% in the series with Mustela putorius furo [5] and 10.1% in the series on Mustela putorius furo [4]. Further, in series [3], the solubility was found to be 30 mM (≈ 17400 µg/mL).
